# Measurements published in article PMC11577639 (Journal of medicinal chemistry, 2024).
# Read-outs that look alike come from different tables or passages of the source.
# What was measured:
# [1] = tested on: Human neuronal SH-SY5Y cells (ATCC CRL-2266); test: SH-SY5Y cytotoxicity assay; format: cell-based; details: Table 3; SH-SY5Y CC50 / Nf69 EC50
# [2] = SH-SY5Y cytotoxicity assay; format: cell-based, human; details: human, SH-SY5Y neuroblastoma cells
# [3] = tested on: N. fowleri (Nf69 strain, ATCC 30215) trophozoites; test: N. fowleri Nf69 dose-response growth inhibition; format: cell-based, Naegleria fowleri
# [4] = BBB parallel artificial membrane permeation assay; format: in vitro ADME; details: for BBB PAMPA CNS class: classified against positive and negative controls
# Summary of the method: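 Porcine polar brain lipid in dodecane coated on filter membrane. Test compound from DMSO stock diluted in PBS pH 7.4 in donor wells, PBS acceptor, room temperature incubation. Donor and filter-well concentrations measured by HPLC. Verapamil, clonidine, hydrocortisone and theophylline as […]. Pe > 15 nm/s scored CNS+, ≤ 15 CNS-.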
# Plasma protein binding = format: in vitro ADME; details: CD-1 mouse
# Summary of the method: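 96-well equilibrium dialysis against CD-1 male mouse plasma (EDTA-K2), test compound on donor side in triplicate, dialysis buffer on receiver side. Incubated 4 h at 37 °C, 5% CO2, slow shaking. Both sides sampled, diluted in acetonitrile containing tolbutamide, labetalol, metformin and internal standard, centrifuged and analysed by LC-MS/MS. Warfarin as positive control.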
# Mouse plasma stability = format: in vitro ADME; details: male, CD-1, mouse
# Summary of the method: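 Test compound added from DMSO stock to CD-1 mouse plasma (EDTA-K2, ≥20 male donors). Incubated at 37 °C for 0, 10, 30, 60 or 120 min. Protein precipitated with tolbutamide and labetalol in acetonitrile, then shaken and centrifuged. Supernatant diluted in water and analysed by LCMS with internal standard. Enalapril maleate, bisacodyl and procaine HCl as controls.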
# Mouse pharmacokinetics = format: in vivo, female CD-1 mice; details: female, CD-1, mouse, plasma, iv, 11 mg/kg
# Summary of the method: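 Female CD-1 mice, n = 3/group. First study: single IV 11.1 mg/kg or PO 10.7 mg/kg (fasted), 10% NMP/20% cremophor EL/70% water, plasma at 0.5, 2, 4, 8, 12 h, brain homogenised in MeOH/PBS at 12 h. Second: fasted, IP 44 mg/kg suspension in 10% DMSO/30% cremophor EL/60% water, plasma at 2 and 4 h. LC-MS/MS, verapamil internal standard. LLOQ 1 ng/mL plasma, 10 ng/g brain.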
smiles,measurement,setting,value
"CN1CCC[C@H]2c3nc4ccc(C(F)(F)F)cc4c(=O)n3CC[C@@H]21 [trans-15b-ent-2, (4aS,13bR)-4-Methyl-10-(trifluoromethyl)-1,2,3,4,4a,5,6,13b-octahydro-8H-[1,6]naphthyridino[5,6-b]quinazolin-8-one]","SI (selectivity index, CC50/EC50)",[1],>4.7
same,CC50 at 72 h,[2],> 20 µM
"CN1CCC[C@@H]2c3nc4ccc(C(F)(F)F)cc4c(=O)n3CC[C@H]21 (single isomer, unassigned) [trans-15b-ent-1]","SI (selectivity index, CC50/EC50)",[1],>80.0
CN1CCC[C@@H]2c3nc4ccc(Cl)cc4c(=O)n3CC[C@H]21 (racemic) [±−16b],"SI (selectivity index, CC50/EC50)",[1],>20.0
"CN1CCC[C@@H]2c3nc4ccc(Cl)cc4c(=O)n3CC[C@H]21 (single isomer, unassigned) [trans-16b-ent-1]","SI (selectivity index, CC50/EC50)",[1],>71.4
"CN1CCC[C@H]2c3nc4cc(Cl)c(Cl)cc4c(=O)n3CC[C@@H]21 [trans-21b-ent-2, (4aS,13bR)-10,11-Dichloro-4-methyl-1,2,3,4,4a,5,6,13b-octahydro-8H-[1,6]naphthyridino[5,6-b]quinazolin-8-one]","SI (selectivity index, CC50/EC50)",[1],>7.7
same,CC50 at 72 h,[2],> 20 µM
"CCCCCCCCCCCCCCCCOP(=O)([O-])OCC[N+](C)(C)C [miltefosine, reference compound]",EC50,"[3]; Naegleria fowleri, ATCC30215",35.7 ± 9.1 µM
"COc1cc2nc3n(c(=O)c2cc1Cl)CC[C@@H]1[C@@H]3CCCN1CC1COC1 [trans-57b-ent-1, (4aR,13bS)-10-Chloro-11-methoxy-4-(oxetan-3-ylmethyl)-1,2,3,4,4a,5,6,13b-octahydro-8H-[1,6]naphthyridino[5,6-b]-quinazolin-8-one]","BBB PAMPA, Peavg","[4]; averaged data from duplicate runs, 4 h",18.2 ×10⁻⁶ cm/s
same,BBB PAMPA CNS class,[4],CNS+ (Pe > 15 nm/s = CNS+)
same,plasma protein binding,Plasma protein binding,74% bound
same,"SI (selectivity index, CC50/EC50)",[1],>40.8
"CN1CC[C@H]2c3nc4ccc(Cl)cc4c(=O)n3CC[C@H]21 (racemic) [31a, (±)-(3aR,12bR)-9-Chloro-3-methyl-2,3,3a,4,5,12b-hexahydropyrrolo[3′,2′:3,4]pyrido[2,1-b]quinazolin-7(1H)-one]",EC50,"[3]; read-out: EC50, N. fowleri Nf69, tested up to 10 μM",> 10 µM
"CN1CCC[C@H]2c3nc4ccc(Cl)cc4c(=O)n3CC[C@@H]21 [trans-16b-ent-2, (4aS,13bR)-10-Chloro-4-methyl-1,2,3,4,4a,5,6,13b-octahydro-8H-[1,6]naphthyridino[5,6-b]quinazolin-8-one]","SI (selectivity index, CC50/EC50)",[1],>5.0
same,CC50 at 72 h,[2],> 20 µM
"COc1cc2nc3n(c(=O)c2cc1Cl)CC[C@H]1[C@H]3CCCN1CC1COC1 (single isomer, unassigned) [trans-57b-ent-2]",BBB PAMPA CNS class,[4],CNS+ (Pe > 15 nm/s = CNS+)
same,plasma protein binding,Plasma protein binding,74% bound
same,half-life,Mouse plasma stability,> 4.82 h
same,clearance at 12 h,Mouse pharmacokinetics,40.8 ± 7.6 mL/min/kg
"CN1CCC[C@@H]2c3nc4cc(Cl)c(Cl)cc4c(=O)n3CC[C@H]21 (racemic) [±−21b, (±)-(4aR,13bS)-10,11-Dichloro-4-methyl-1,2,3,4,4a,5,6,13b-octahydro-8H-[1,6]naphthyridino[5,6-b]quinazolin-8-one]","SI (selectivity index, CC50/EC50)",[1],>100
"COc1cc2nc3n(c(=O)c2cc1Cl)CC[C@@H]1[C@@H]3CCCN1CC(C)C (single isomer, unassigned) [trans-62b-ent-1]","SI (selectivity index, CC50/EC50)",[1],>32.3
"CN1CCC[C@@H]2c3nc4ccc(C(F)(F)F)cc4c(=O)n3CC[C@H]21 (racemic) [±−15b, (±)-(4aR,13bS)-4-Methyl-10-(trifluoromethyl)-1,2,3,4,4a,5,6,13b-octahydro-8H-[1,6]naphthyridino[5,6-b]-quinazolin-8-one]","SI (selectivity index, CC50/EC50)",[1],>18.2
